# Experimental data reported in ChEMBL document CHEMBL4177600, “Identification of novel PI3K inhibitors through a scaffold hopping strategy” (Bioorg Med Chem Lett, 2017).
# Experiments:
# [1] = target: Dual specificity tyrosine-phosphorylation-regulated kinase 1A (Homo sapiens) (UniProt Q13627); experiment: Inhibition of DYRK1A (unknown origin) at 1 uM relative to control
# How it was run: (§1)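 Kinase panel of 24 enzymes, each tested at 1 µM; percent inhibition reported as the average of two independent data points.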
# CYP2D6 = CYP2D6 (Homo sapiens, UniProt P10635); experiment: Inhibition of CYP2D6 (unknown origin) at 10 uM relative to control; type: ADME
# How it was run: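 CYP1A2, 2C9, 2C19, 2D6 and 3A4 inhibition measured at 10 µM test compound in duplicate; percent inhibition reported.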
# [2] = target: Casein kinase I isoform alpha (Homo sapiens) (UniProt P48729); experiment: Inhibition of recombinant human N-terminal GST/HIS6-tagged CK1alpha (M1 to F365 residues) expressed in Sf9 insect cells at 1 uM using casein as substrate by fliter binding assay relative to control; how it was run: as §1
# PI3K p110 beta/p85 alpha = PI3K p110 beta/p85 alpha (Homo sapiens, UniProt P42338); experiment: Inhibition of p110beta/85alpha (unknown origin) using PIP2 as substrate by HTRF assay; type: protein-complex assay; details: read-out: Ki(app)
# [3] = target: T1, Serine/threonine-protein kinase Sgk1 (Homo sapiens) (UniProt O00141); experiment: Inhibition of recombinant human N-terminal GST-tagged SGK1 (M1 to L431 residues) expressed in baculovirus infected Sf9 cells at 1 uM using GSK3-derived peptide as substrate by filter binding method relative to control; how it was run: as §1
# T1 sequence (whole entry): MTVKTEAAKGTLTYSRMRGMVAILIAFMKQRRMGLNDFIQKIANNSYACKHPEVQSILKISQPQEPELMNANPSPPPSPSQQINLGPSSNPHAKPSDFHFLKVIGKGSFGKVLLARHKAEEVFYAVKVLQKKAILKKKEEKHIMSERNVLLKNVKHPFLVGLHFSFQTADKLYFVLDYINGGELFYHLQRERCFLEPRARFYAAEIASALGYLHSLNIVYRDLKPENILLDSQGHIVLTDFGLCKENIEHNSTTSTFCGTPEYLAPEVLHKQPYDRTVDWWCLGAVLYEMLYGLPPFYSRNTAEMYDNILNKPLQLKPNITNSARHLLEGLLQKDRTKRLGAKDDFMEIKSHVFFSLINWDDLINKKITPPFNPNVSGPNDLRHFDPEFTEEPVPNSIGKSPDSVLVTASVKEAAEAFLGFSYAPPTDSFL
# [4] = test system: Serine/threonine-protein kinase B-raf (Homo sapiens), P15056 [V600E]; experiment: Inhibition of recombinant human N-terminal GST/HIS6-tagged BRAF V600E mutant (Q417 to H766 residues) expressed in Sf9 insect cells at 1 uM using MEK1-KM as substrate by fliter binding assay relative to control; how it was run: as §1
# [5] = target: Platelet-derived growth factor receptor alpha (Homo sapiens) (UniProt P16234); experiment: Inhibition of recombinant human N-terminal GST/His6-tagged PDGFRalpha (Q551 to L1089 residues) expressed in Sf9 insect cells at 1 uM using TRK-C-derived peptide as substrate by filter binding method relative to control
# How it was run: (§2)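 Single-point screen at 1 µM in a 24-kinase panel run externally; each value is the average of two independent data points. The detailed assay conditions are given only on the provider's site.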
# [6] = target: RAC-beta serine/threonine-protein kinase (Homo sapiens) (UniProt P31751); experiment: Inhibition of human AKT2 at 1 uM by filter binding assay relative to control; how it was run: as §1
# [7] = target: T2, Serine/threonine-protein kinase Chk1 (Homo sapiens) (UniProt O14757); experiment: Inhibition of recombinant human N-terminal GST/HIS6-tagged CHK1 (M1 to T476 residues) expressed in baculovirus infected Sf9 insect cells at 1 uM using S6 peptide as substrate by fliter binding assay relative to control; how it was run: as §1
# T2 sequence (whole entry): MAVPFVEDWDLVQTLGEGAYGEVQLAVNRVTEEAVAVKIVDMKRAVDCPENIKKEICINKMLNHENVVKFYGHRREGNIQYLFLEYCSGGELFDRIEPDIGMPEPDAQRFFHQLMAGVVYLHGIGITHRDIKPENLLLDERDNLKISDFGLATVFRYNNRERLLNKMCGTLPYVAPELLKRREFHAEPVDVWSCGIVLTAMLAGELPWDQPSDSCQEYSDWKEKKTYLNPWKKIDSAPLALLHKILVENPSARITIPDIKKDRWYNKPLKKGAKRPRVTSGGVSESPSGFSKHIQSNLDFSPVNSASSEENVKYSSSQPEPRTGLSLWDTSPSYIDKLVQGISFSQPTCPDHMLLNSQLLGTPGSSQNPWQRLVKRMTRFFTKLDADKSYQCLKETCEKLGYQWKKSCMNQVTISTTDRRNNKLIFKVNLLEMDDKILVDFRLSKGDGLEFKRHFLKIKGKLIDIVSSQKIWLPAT
# [8] = target: Voltage-gated inwardly rectifying potassium channel KCNH2 (Homo sapiens, UniProt Q12809); experiment: Inhibition of human ERG by Tracer Red dye based fluorescence polarization assay
# How it was run: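 hERG binding measured with Predictor hERG kit per kit instructions, read by fluorescence polarization.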
# [9] = target: T3, 3-phosphoinositide-dependent protein kinase 1 (Homo sapiens) (UniProt O15530); experiment: Inhibition of recombinant human N-terminal His6-tagged PDK1 (M1 to M460 residues) expressed in Sf9 insect cells at 1 uM using LRRWSLG as substrate by filter binding method relative to control; how it was run: as §2
# T3 sequence (whole entry): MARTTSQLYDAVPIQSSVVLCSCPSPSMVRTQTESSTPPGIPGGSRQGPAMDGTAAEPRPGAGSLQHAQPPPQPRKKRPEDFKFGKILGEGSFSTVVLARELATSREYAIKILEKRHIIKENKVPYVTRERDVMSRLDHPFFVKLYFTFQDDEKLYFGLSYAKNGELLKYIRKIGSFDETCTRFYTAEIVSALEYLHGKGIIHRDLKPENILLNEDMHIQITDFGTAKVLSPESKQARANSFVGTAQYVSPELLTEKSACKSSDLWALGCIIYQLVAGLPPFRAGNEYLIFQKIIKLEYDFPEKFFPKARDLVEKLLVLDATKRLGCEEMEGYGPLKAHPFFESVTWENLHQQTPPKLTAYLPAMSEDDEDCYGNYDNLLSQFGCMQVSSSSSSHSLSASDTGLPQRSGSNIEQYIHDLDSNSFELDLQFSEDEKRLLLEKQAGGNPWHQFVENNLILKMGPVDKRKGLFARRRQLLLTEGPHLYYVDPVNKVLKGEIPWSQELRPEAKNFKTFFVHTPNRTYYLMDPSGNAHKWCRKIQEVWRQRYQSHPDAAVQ
# [10] = Permeability of the compound at 300 uL after 5 hrs by PAMPA; type: ADME; details: read-out: permeability
# How it was run: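 Pre-coated PAMPA plates with a tri-layer phospholipid membrane. Donor held compound in PBS at the highest concentration soluble in PBS; acceptor was PBS. Incubated 5 h at room temperature, with propranolol and sorafenib (10 µM) as high and low permeability controls. Donor and acceptor concentrations measured by LC-MS/MS; Pe (10^-6 cm/s) calculated from acceptor/equilibrium concentrations, 0.3 cm² area and well volumes.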
# [11] = target: Focal adhesion kinase 1 (Homo sapiens) (UniProt Q05397); experiment: Inhibition of human FAK at 1 uM relative to control; how it was run: as §1
# Sequence of Serine/threonine-protein kinase B-raf (Homo sapiens), P15056 [V600E] (P15056 whole entry V600E, the tested form may be a part): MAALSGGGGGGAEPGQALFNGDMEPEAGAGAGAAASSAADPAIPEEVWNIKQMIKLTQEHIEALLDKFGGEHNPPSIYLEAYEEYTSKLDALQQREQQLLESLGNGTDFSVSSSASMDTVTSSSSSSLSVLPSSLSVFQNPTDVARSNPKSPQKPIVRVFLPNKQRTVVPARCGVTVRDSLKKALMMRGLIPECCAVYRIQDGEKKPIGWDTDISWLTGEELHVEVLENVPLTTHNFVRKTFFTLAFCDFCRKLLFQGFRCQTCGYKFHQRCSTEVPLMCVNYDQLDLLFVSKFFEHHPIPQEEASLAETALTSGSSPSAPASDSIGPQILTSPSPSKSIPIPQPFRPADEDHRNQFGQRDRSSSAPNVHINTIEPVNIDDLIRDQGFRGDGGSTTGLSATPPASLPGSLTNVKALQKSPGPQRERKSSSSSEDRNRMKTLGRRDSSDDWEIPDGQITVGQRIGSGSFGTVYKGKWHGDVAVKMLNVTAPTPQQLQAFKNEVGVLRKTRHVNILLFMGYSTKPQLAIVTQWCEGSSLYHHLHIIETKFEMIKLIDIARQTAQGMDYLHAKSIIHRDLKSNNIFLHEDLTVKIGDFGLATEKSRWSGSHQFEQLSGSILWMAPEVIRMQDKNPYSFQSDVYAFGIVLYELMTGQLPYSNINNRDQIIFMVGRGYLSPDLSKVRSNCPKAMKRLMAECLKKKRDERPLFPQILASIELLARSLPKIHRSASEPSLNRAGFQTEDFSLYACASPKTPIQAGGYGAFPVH
# Sequence of RAC-beta serine/threonine-protein kinase (Homo sapiens) (P31751 whole entry, the tested form may be a part): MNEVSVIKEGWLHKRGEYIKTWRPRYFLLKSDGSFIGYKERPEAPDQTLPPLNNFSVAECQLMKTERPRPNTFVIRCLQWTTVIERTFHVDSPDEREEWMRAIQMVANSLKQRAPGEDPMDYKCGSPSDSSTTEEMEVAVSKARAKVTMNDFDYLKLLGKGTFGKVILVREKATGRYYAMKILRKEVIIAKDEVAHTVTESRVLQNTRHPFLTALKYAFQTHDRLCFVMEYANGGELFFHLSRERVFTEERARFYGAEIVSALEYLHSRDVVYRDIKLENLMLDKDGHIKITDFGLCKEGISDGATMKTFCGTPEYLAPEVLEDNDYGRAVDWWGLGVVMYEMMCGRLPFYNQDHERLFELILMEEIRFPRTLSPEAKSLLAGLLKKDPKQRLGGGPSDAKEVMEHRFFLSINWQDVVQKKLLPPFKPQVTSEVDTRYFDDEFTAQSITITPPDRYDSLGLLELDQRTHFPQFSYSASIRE
# Sequence of Voltage-gated inwardly rectifying potassium channel KCNH2 (Q12809 whole entry): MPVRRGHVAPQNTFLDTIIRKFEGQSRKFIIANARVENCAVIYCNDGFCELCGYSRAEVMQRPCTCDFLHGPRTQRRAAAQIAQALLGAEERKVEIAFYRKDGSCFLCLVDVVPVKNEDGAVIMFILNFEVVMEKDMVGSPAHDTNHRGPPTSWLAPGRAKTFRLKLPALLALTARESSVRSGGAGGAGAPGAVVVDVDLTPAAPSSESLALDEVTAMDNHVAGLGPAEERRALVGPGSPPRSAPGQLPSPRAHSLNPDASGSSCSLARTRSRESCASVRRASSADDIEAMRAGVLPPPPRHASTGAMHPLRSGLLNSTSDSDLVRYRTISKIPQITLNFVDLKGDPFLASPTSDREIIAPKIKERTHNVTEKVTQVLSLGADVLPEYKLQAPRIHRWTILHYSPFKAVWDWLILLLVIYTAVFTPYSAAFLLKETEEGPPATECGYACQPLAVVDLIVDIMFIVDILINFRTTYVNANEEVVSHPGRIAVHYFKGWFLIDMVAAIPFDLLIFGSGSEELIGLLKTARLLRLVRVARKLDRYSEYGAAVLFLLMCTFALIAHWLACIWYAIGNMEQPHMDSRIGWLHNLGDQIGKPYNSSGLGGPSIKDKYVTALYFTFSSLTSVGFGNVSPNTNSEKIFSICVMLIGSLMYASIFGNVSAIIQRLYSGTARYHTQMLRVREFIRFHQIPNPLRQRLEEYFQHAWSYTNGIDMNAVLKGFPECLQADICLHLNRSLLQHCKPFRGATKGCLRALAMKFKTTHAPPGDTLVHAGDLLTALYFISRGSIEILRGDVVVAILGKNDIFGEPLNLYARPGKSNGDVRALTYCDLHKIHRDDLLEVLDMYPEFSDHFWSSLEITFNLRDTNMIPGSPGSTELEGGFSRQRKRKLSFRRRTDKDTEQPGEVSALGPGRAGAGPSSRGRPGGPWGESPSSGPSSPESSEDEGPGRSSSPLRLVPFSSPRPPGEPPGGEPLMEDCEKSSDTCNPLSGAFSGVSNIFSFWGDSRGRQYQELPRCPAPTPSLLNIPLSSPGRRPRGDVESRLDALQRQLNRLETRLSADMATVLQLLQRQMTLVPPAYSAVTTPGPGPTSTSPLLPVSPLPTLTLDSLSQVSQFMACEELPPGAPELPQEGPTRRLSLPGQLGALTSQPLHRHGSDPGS
# Sequence of PI3K p110 beta/p85 alpha (P27986 whole entry, the tested form may be a part): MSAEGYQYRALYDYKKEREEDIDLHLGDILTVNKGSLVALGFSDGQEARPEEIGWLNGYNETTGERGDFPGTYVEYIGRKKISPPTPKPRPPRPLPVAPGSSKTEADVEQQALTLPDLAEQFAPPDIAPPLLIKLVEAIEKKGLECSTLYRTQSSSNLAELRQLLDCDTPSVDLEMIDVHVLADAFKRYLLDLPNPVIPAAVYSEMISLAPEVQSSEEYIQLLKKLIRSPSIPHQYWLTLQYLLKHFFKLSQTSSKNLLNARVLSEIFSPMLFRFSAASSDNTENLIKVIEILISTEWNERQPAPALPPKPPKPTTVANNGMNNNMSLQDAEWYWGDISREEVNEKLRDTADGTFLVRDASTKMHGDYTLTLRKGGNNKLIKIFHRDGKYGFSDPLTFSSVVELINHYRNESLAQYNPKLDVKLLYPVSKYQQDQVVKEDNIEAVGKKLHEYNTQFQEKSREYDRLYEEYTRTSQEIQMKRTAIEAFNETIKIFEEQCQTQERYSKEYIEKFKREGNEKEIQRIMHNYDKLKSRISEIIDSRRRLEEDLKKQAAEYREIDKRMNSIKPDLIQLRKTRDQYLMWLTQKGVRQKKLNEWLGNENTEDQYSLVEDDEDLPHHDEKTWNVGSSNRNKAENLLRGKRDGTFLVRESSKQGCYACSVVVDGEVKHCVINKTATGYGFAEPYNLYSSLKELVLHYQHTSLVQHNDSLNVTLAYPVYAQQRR
# Sequence of PI3K p110 beta/p85 alpha (P42338 whole entry, the tested form may be a part): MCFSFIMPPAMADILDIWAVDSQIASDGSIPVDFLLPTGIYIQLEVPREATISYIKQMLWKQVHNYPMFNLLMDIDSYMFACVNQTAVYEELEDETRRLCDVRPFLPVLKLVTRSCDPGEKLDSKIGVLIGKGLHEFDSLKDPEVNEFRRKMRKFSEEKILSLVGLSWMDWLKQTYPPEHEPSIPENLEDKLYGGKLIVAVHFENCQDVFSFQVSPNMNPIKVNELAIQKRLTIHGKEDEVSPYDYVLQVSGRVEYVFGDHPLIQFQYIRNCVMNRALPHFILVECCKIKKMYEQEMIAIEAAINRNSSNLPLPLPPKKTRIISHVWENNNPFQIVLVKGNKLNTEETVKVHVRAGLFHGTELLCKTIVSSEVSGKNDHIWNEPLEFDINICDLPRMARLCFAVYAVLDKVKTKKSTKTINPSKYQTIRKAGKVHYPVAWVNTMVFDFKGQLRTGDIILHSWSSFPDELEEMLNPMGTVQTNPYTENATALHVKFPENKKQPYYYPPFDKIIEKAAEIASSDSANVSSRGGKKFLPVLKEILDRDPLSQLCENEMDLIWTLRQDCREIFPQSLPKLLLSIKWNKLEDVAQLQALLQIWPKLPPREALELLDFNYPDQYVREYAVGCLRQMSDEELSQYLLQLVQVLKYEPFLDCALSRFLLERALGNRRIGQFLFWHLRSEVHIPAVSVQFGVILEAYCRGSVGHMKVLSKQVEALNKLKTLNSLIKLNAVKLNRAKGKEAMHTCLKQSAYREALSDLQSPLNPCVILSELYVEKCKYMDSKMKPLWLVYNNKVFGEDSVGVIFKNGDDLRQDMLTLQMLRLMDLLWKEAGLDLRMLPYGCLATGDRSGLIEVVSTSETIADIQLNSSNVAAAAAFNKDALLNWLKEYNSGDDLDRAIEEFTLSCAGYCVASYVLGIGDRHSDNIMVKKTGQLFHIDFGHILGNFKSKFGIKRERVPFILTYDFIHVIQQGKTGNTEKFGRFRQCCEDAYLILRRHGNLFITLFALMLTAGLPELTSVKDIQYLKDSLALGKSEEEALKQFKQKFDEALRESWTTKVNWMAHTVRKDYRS
# Sequence of CYP2D6 (P10635 whole entry): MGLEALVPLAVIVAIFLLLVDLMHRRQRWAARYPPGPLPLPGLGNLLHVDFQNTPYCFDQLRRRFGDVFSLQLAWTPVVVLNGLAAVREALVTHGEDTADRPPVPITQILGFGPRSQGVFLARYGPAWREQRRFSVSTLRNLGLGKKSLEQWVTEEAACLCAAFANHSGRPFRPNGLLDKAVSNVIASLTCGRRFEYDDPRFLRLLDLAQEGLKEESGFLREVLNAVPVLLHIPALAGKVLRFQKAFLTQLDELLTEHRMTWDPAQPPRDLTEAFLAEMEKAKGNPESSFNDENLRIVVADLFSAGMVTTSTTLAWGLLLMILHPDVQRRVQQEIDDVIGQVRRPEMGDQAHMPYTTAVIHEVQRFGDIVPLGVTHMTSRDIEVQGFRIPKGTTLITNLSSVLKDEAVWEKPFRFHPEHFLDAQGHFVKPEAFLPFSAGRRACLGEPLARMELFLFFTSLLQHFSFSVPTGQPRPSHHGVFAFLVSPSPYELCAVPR
# Sequence of Casein kinase I isoform alpha (Homo sapiens) (P48729 2-337 limits assumed): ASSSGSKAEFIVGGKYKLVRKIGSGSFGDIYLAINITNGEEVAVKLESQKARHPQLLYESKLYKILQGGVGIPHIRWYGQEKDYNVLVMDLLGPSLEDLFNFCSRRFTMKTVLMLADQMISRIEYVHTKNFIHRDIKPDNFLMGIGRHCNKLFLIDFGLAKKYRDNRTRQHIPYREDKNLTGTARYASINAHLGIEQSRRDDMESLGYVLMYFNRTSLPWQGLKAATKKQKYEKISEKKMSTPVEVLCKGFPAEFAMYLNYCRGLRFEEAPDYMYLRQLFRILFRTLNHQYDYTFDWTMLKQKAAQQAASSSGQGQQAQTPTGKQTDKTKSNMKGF
inhibition [1] [%],inhibition at 10 µM (CYP2D6) [%],inhibition [2] [%],Ki (PI3K p110 beta/p85 alpha) [nM],inhibition [3] [%],inhibition [4] [%],inhibition [5] [%],inhibition [6] [%],inhibition [7] [%],inhibition [9] [%],Papp at 5 h [10] [×10⁻⁶ cm/s],inhibition [11] [%],Structure (SMILES),IC50 [8] [nM]
< 25,< 25,< 25,49.2,< 25,< 25,< 25,< 25,< 25,< 25,0.93,< 25,CS(=O)(=O)N1CCN(Cc2cc3c(N4CCOCC4)nc(-c4cnc(N)nc4)cn3n2)CC1,> 30000
< 25,< 25,< 25,285,< 25,< 25,< 25,< 25,< 25,< 25,0.69,< 25,CS(=O)(=O)N1CCN(Cc2nc3c(N4CCOCC4)nc(-c4cnc(N)nc4)c(Cl)n3n2)CC1,> 30000
< 25,< 25,< 25,388,< 25,< 25,< 25,< 25,< 25,< 25,3.54,< 25,CS(=O)(=O)N1CCN(Cc2cn3nc(-c4cnc(N)nc4)nc(N4CCOCC4)c3n2)CC1,> 30000
< 25,< 25,< 25,–,< 25,< 25,< 25,< 25,< 25,< 25,1.92,< 25,CS(=O)(=O)N1CCN(Cc2nc3c(N4CCOCC4)nc(-c4cnc(N)nc4)cn3n2)CC1,> 30000
